Molecular target: T1, Adenosine receptor A1 (Rattus norvegicus, UniProt P25099)
T1 sequence (P25099 whole entry): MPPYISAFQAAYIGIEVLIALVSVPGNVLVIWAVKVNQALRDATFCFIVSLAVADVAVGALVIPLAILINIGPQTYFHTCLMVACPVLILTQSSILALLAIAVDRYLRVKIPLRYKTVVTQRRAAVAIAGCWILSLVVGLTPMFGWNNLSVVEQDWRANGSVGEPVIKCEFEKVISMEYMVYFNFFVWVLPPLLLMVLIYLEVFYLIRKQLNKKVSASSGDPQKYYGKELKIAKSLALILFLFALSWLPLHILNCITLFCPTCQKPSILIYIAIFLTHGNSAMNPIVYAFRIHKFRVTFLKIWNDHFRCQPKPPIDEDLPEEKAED
Assay: Inhibitory concentration against R[3H]-N6-PIA binding to adenosine A1 receptor in rat whole brain membrane
Format: cell membranes
Conditions: not given
Procedure, shortened: (§1)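 Rat whole-brain synaptosomal membranes were made by sucrose homogenization and 14500g pelleting. They were pretreated with adenosine deaminase (2 IU/mL, 37 °C, 30 min). Assay: membranes at 100-200 µg/mL, 2 nM R-[3H]N6-PIA, 50 mM Tris-HCl pH 7.4 with 1 mM MgCl2, 60 min at 37 °C. Compounds in DMSO. Nonspecific binding defined with 100 µM R-N6-PIA. GF/B filtration and scintillation counting. At least three runs in triplicate.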

IC50 [µM]	Compound
14.6	CCCn1c(=O)[nH]c2c(cnn2-c2cccc(Cl)c2)c1=N
9.6	CCCCn1c(=O)[nH]c2c(cnn2-c2ccccc2)c1=N
19.8	CCn1c(=O)[nH]c2c(cnn2-c2cccc(Cl)c2)c1=N
50.7	CCCn1c(=O)[nH]c2c(cnn2-c2ccccc2)c1=N
20.1	CCn1c(=O)[nH]c2c(cnn2-c2ccccc2)c1=N

Tested on: not listed separately
Assay: Hydrophobicity index measured by retention time on a reverse phase HPLC column.
Format: ADME
Conditions: not given

k'	Compound
0.1	Cn1c(=O)[nH]c2c(cnn2C)c1=N
4.1	Cn1c(=O)[nH]c2c(cnn2-c2ccc(F)cc2)c1=N
> 36.5	CCCn1c(=O)[nH]c2c(cnn2-c2cccc(Cl)c2)c1=N
0.8	Cn1c(=O)[nH]c2c(cnn2-c2ccccc2N)c1=N
4.8	Cn1c(=O)[nH]c2c(cnn2-c2cc(Cl)ccc2Cl)c1=N
2.6	Cn1c(=O)[nH]c2c(cnn2-c2ccccc2)c1=N
> 36.5	Cn1c(=O)[nH]c2c(cnn2-c2ccc([N+](=O)[O-])cc2)c1=N
18.5	CCCCn1c(=O)[nH]c2c(cnn2-c2ccccc2)c1=N
21.9	CCn1c(=O)[nH]c2c(cnn2-c2cccc(Cl)c2)c1=N
14.2	Cn1c(=O)[nH]c2c(cnn2-c2cccc(Cl)c2)c1=N
7.5	CCCn1c(=O)[nH]c2c(cnn2-c2ccccc2)c1=N
17.5	Cn1c(=O)[nH]c2c(cnn2-c2cccc(Br)c2)c1=N
5.8	Cn1c(=O)[nH]c2c(cnn2-c2cccc(F)c2)c1=N
0.8	CCCn1ncc2c(=N)n(C)c(=O)[nH]c21
0.3	Cn1c(=O)[nH]c2c(cnn2-c2ccc(N)cc2)c1=N
5.1	N=c1c2cnn(-c3ccccc3)c2[nH]c(=O)n1-c1ccccc1
7.1	Cn1c(=O)[nH]c2c(cnn2-c2ccc(Cl)cc2Cl)c1=N
> 36.5	Cn1c(=O)[nH]c2c(cnn2-c2cc(Cl)cc(Cl)c2)c1=N
1.7	Cn1c(=O)[nH]c2c(cnn2-c2ccccc2Cl)c1=N
0.7	Cn1c(=O)[nH]c2c(cnn2-c2cccc(N)c2)c1=N
4.2	CCn1c(=O)[nH]c2c(cnn2-c2ccccc2)c1=N
1.8	Cn1c(=O)[nH]c2c(cnn2-c2ccccc2Br)c1=N
0.9	Cn1c(=O)[nH]c2c(cnn2-c2ccccc2[N+](=O)[O-])c1=N
18.9	Cn1c(=O)[nH]c2c(cnn2-c2ccc(Br)cc2)c1=N
13.6	Cn1c(=O)[nH]c2c(cnn2-c2ccc(Cl)cc2)c1=N
> 36.5	CCCCn1c(=O)[nH]c2c(cnn2-c2cccc(Cl)c2)c1=N
1.1	Cn1c(=O)[nH]c2c(cnn2-c2ccccc2F)c1=N
> 36.5	Cn1c(=O)[nH]c2c(cnn2-c2cccc([N+](=O)[O-])c2)c1=N

Molecular target: T1, Adenosine receptor A1
Assay: Inhibitory concentration against R[3H]-N6-PIA binding to adenosine A1 receptors in rat whole brain membrane
Format: cell membranes
Conditions: not given
Procedure, shortened: as §1, with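 “counting. […]” for “counting.”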

IC50 [µM]	Compound
16.5	Cn1c(=O)[nH]c2c(cnn2-c2cccc(Cl)c2)c1=N

Molecular target: T2, Adenosine receptor A1 (Rattus norvegicus) (UniProt P25099)
T2 sequence (whole entry): T1 sequence (P25099 whole entry)
Assay: Inhibition of radioligand R[3H]-N6-PIA binding to adenosine A1 receptors in rat whole brain membrane at 20 uM concentration.
Format: cell membranes
Conditions: not given
Procedure, shortened: as §1, with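 “counting. […]” for “counting.”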

inhibition [%]	Compound
6	Cn1c(=O)[nH]c2c(cnn2C)c1=N
26	Cn1c(=O)[nH]c2c(cnn2-c2ccc(F)cc2)c1=N
68	CCCn1c(=O)[nH]c2c(cnn2-c2cccc(Cl)c2)c1=N
0	Cn1c(=O)[nH]c2c(cnn2-c2ccccc2N)c1=N
1	Cn1c(=O)[nH]c2c(cnn2-c2cc(Cl)ccc2Cl)c1=N
30	Cn1c(=O)[nH]c2c(cnn2-c2ccccc2)c1=N
5	Cn1c(=O)[nH]c2c(cnn2-c2ccc([N+](=O)[O-])cc2)c1=N
72	CCCCn1c(=O)[nH]c2c(cnn2-c2ccccc2)c1=N
70	CCn1c(=O)[nH]c2c(cnn2-c2cccc(Cl)c2)c1=N
53	Cn1c(=O)[nH]c2c(cnn2-c2cccc(Cl)c2)c1=N
52	CCCn1c(=O)[nH]c2c(cnn2-c2ccccc2)c1=N
40	Cn1c(=O)[nH]c2c(cnn2-c2cccc(Br)c2)c1=N
44	Cn1c(=O)[nH]c2c(cnn2-c2cccc(F)c2)c1=N
5	CCCn1ncc2c(=N)n(C)c(=O)[nH]c21
0	Cn1c(=O)[nH]c2c(cnn2-c2ccc(N)cc2)c1=N
25	N=c1c2cnn(-c3ccccc3)c2[nH]c(=O)n1-c1ccccc1
9	Cn1c(=O)[nH]c2c(cnn2-c2ccc(Cl)cc2Cl)c1=N
29	Cn1c(=O)[nH]c2c(cnn2-c2cc(Cl)cc(Cl)c2)c1=N
7	Cn1c(=O)[nH]c2c(cnn2-c2ccccc2Cl)c1=N
0	Cn1c(=O)[nH]c2c(cnn2-c2cccc(N)c2)c1=N
58	CCn1c(=O)[nH]c2c(cnn2-c2ccccc2)c1=N
6	Cn1c(=O)[nH]c2c(cnn2-c2ccccc2Br)c1=N
5	Cn1c(=O)[nH]c2c(cnn2-c2ccccc2[N+](=O)[O-])c1=N
34	Cn1c(=O)[nH]c2c(cnn2-c2ccc(Br)cc2)c1=N
37	Cn1c(=O)[nH]c2c(cnn2-c2ccc(Cl)cc2)c1=N
58	CCCCn1c(=O)[nH]c2c(cnn2-c2cccc(Cl)c2)c1=N
8	Cn1c(=O)[nH]c2c(cnn2-c2ccccc2F)c1=N
2	Cn1c(=O)[nH]c2c(cnn2-c2cccc([N+](=O)[O-])c2)c1=N

Molecular target: Adenosine A2 receptor (Rattus norvegicus) (UniProt P29276+P30543)
Assay: Inhibition of radioligand R[3H]-CGS 21680 binding to adenosine A2 receptors in rat striatal membrane at 20 uM concentration.
Format: cell membranes
Conditions: Striatum
Procedure, shortened: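 Striata from male Wistar rats (300-400 g) were homogenized in 50 mM Tris-HCl pH 7.4 with 10 mM MgCl2 and pelleted twice at 48000g. Assay: membranes at 100-200 µg/mL, 5 nM [3H]CGS 21680, 90 min at 23 °C. Nonspecific binding defined with 20 µM 2-chloroadenosine. Filtration and counting as in the A1 assay. Compounds tested at 20 µM; result expressed as % inhibition of control binding.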

inhibition [%]	Compound
0	Cn1c(=O)[nH]c2c(cnn2C)c1=N
0	Cn1c(=O)[nH]c2c(cnn2-c2ccc(F)cc2)c1=N
35	CCCn1c(=O)[nH]c2c(cnn2-c2cccc(Cl)c2)c1=N
0	Cn1c(=O)[nH]c2c(cnn2-c2ccccc2N)c1=N
3	Cn1c(=O)[nH]c2c(cnn2-c2cc(Cl)ccc2Cl)c1=N
7	Cn1c(=O)[nH]c2c(cnn2-c2ccccc2)c1=N
0	Cn1c(=O)[nH]c2c(cnn2-c2ccc([N+](=O)[O-])cc2)c1=N
21	CCCCn1c(=O)[nH]c2c(cnn2-c2ccccc2)c1=N
24	CCn1c(=O)[nH]c2c(cnn2-c2cccc(Cl)c2)c1=N
29	Cn1c(=O)[nH]c2c(cnn2-c2cccc(Cl)c2)c1=N
7	CCCn1c(=O)[nH]c2c(cnn2-c2ccccc2)c1=N
1	Cn1c(=O)[nH]c2c(cnn2-c2cccc(Br)c2)c1=N
22	Cn1c(=O)[nH]c2c(cnn2-c2cccc(F)c2)c1=N
0	CCCn1ncc2c(=N)n(C)c(=O)[nH]c21
0	Cn1c(=O)[nH]c2c(cnn2-c2ccc(N)cc2)c1=N
0	N=c1c2cnn(-c3ccccc3)c2[nH]c(=O)n1-c1ccccc1
0	Cn1c(=O)[nH]c2c(cnn2-c2ccc(Cl)cc2Cl)c1=N
0	Cn1c(=O)[nH]c2c(cnn2-c2cc(Cl)cc(Cl)c2)c1=N
0	Cn1c(=O)[nH]c2c(cnn2-c2ccccc2Cl)c1=N
0	Cn1c(=O)[nH]c2c(cnn2-c2cccc(N)c2)c1=N
16	CCn1c(=O)[nH]c2c(cnn2-c2ccccc2)c1=N
0	Cn1c(=O)[nH]c2c(cnn2-c2ccccc2Br)c1=N
7	Cn1c(=O)[nH]c2c(cnn2-c2ccccc2[N+](=O)[O-])c1=N
7	Cn1c(=O)[nH]c2c(cnn2-c2ccc(Br)cc2)c1=N
0	Cn1c(=O)[nH]c2c(cnn2-c2ccc(Cl)cc2)c1=N
38	CCCCn1c(=O)[nH]c2c(cnn2-c2cccc(Cl)c2)c1=N
0	Cn1c(=O)[nH]c2c(cnn2-c2ccccc2F)c1=N
1	Cn1c(=O)[nH]c2c(cnn2-c2cccc([N+](=O)[O-])c2)c1=N

Molecular target: Adenosine A2 receptor (Rattus norvegicus, UniProt P29276+P30543)
Assay: Inhibitory concentration against [3H]CGS 21680 binding to adenosine A2 receptors in rat striatal membrane
Conditions: not given

IC50 [µM]	Compound
47.3	CCCn1c(=O)[nH]c2c(cnn2-c2cccc(Cl)c2)c1=N
24.8	CCCCn1c(=O)[nH]c2c(cnn2-c2ccccc2)c1=N
23.5	CCn1c(=O)[nH]c2c(cnn2-c2cccc(Cl)c2)c1=N
50.2	CCCn1c(=O)[nH]c2c(cnn2-c2ccccc2)c1=N
81.8	CCn1c(=O)[nH]c2c(cnn2-c2ccccc2)c1=N
19.2	CCCCn1c(=O)[nH]c2c(cnn2-c2cccc(Cl)c2)c1=N

Molecular target: Adenosine receptors; A1 & A2 (Rattus norvegicus) (UniProt P29276+P25099+P30543)
Assay: Ratio of IC50 for A2 and A1 receptor binding
Format: protein assay
Conditions: not given

Ratio	Compound
3.2	CCCn1c(=O)[nH]c2c(cnn2-c2cccc(Cl)c2)c1=N
2.6	CCCCn1c(=O)[nH]c2c(cnn2-c2ccccc2)c1=N
1.2	CCn1c(=O)[nH]c2c(cnn2-c2cccc(Cl)c2)c1=N
1	CCCn1c(=O)[nH]c2c(cnn2-c2ccccc2)c1=N
4.1	CCn1c(=O)[nH]c2c(cnn2-c2ccccc2)c1=N
